# Reference: ChEMBL document CHEMBL2429786, “New serotonin 5-HT1A receptor agonists endowed with antinociceptive activity in vivo” (J Med Chem, 2013)
# Activity calls are given as the source filed them. The calls are words filed in the database; no cut-off is given here.
# Key:
# [1] = organism: Homo sapiens; test: Displacement of [125I]Tyr11-somatostatin-14 from somatostatin receptor (unknown origin) at 1 uM after 60 mins
# [2] = molecular target: Mu-type opioid receptor (Homo sapiens) (UniProt P35372); test: Displacement of [3H]DAMGO from mu opioid receptor (unknown origin) at 1 uM after 120 mins
# [3] = organism: Homo sapiens; test: Displacement of [3H]DADLE from delta2 opioid receptor (unknown origin) at 1 uM after 120 mins
# [4] = molecular target: T1, Muscarinic acetylcholine receptor M4 (Homo sapiens) (UniProt P08173); test: Displacement of [3H]-4-DAMP from muscarinic M4 receptor (unknown origin) at 1 uM after 60 mins
# T1 sequence (whole entry): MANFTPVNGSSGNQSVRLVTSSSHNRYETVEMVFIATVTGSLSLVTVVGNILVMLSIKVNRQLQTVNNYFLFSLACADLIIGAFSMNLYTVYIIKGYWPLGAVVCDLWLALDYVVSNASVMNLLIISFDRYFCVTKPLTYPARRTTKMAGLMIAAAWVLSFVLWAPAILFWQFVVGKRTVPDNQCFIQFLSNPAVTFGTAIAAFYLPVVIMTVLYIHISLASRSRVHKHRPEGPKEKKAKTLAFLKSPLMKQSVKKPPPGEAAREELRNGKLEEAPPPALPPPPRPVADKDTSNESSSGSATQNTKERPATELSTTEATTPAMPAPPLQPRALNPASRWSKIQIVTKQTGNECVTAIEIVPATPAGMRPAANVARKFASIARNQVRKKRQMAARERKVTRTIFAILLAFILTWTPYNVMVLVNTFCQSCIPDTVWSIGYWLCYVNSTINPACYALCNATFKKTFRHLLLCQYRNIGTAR
# [5] = organism: Homo sapiens; test: Displacement of [3H]CGP54626 from GABAB receptor (unknown origin) at 1 uM after 120 mins
# [6] = system: Mus musculus; test: Antinociceptive activity in CD-1 mouse assessed as reduction of formalin-induced paw licking activity at 30 mg/kg, po administered 30 mins prior to formalin-challenge measured after 15 to 30 mins; assay type: functional, organism-based; design: dose 30 mg/kg
# [7] = molecular target: Albumin (Homo sapiens, UniProt P02768); test: Binding affinity to human serum albumin at 5 uM after 12 mins by HPLC-MS analysis relative to control; assay type: ADME; settings: isolated protein, 0.2 h
# [8] = molecular target: CYP2D6 (Homo sapiens, UniProt P10635); test: Inhibition of human recombinant microsomal CYP2D6 using {3-[2-(N,N-diethyl-N-methylamino)ethyl]-7-methoxy-4-methylcoumarin} as substrate assessed as remaining activity at 10 uM after 30 mins by spectrofluorimetric analysis relative to control; assay type: ADME; settings: read-out: Activity
# [9] = Half life in mouse liver microsomes at 1 to 5 uM by HPLC-MS analysis; assay type: ADME, Microsome
# [10] = Half life in Sprague-Dawley rat liver microsomes at 1 to 5 uM by HPLC-MS analysis; assay type: ADME, Microsome
# Procedure, shortened: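 Incubation mixtures pre-equilibrated at 37 °C with NADPH and MgCl2, then rat or human liver microsomes added to start the reaction. Aliquots were withdrawn and quenched at several time points, and percent parent remaining was measured by HPLC-MS and plotted against time. t1/2 was taken from the slope of peak area over time and used to calculate CLint.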
# [11] = organism: Mus musculus; test: Hypothermic activity in Swiss mouse assessed as change in rectal temperature after 60 mins; assay type: functional; settings: 1 h, read-out: MED
# [12] = molecular target: T2, 5-hydroxytryptamine receptor 1A (Rattus norvegicus, UniProt P19327); test: Displacement of [3H]-8-OH-DPAT from 5-HT1A receptor in Sprague-Dawley rat cerebral cortex after 15 mins; assay type: tissue-based
# T2 sequence (P19327 whole entry): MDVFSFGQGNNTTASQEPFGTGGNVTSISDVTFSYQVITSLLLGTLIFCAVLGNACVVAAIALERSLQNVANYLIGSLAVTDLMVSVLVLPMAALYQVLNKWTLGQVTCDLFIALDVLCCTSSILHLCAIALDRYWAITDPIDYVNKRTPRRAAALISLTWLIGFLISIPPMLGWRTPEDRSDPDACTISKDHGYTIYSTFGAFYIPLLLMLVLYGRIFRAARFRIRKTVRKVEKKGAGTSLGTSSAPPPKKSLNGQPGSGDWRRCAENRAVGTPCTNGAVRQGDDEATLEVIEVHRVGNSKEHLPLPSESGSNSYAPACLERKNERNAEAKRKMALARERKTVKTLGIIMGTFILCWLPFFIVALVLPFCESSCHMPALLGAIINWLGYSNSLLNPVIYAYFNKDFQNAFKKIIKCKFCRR
# [13] = molecular target: 5-hydroxytryptamine receptor 4 (Rattus norvegicus, UniProt Q62758); test: Displacement of [3H]GR113808 from 5-HT4 receptor in Sprague-Dawley rat striatum after 30 mins
# Chain of 5-hydroxytryptamine receptor 4 (Q62758 whole entry): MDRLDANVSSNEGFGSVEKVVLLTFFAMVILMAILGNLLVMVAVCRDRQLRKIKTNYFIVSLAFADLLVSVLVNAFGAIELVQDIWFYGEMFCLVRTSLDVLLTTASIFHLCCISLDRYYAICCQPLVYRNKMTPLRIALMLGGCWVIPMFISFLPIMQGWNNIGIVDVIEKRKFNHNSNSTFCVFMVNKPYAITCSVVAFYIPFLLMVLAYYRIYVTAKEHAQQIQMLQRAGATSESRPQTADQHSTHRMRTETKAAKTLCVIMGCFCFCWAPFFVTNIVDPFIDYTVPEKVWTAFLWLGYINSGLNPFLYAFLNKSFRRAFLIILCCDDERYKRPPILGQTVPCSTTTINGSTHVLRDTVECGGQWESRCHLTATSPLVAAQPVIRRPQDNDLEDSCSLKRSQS
# Chain of Mu-type opioid receptor (Homo sapiens) (P35372 whole entry): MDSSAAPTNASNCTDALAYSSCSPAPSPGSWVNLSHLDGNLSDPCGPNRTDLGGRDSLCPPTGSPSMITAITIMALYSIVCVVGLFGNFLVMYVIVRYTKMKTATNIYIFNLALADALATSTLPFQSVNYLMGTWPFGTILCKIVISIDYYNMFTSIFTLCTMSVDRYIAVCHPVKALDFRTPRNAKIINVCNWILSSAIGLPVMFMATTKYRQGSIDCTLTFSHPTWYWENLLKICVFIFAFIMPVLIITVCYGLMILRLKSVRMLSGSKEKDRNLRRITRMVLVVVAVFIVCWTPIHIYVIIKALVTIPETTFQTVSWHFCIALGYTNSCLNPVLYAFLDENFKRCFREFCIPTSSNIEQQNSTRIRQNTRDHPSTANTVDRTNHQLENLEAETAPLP
# Chain of Albumin (P02768 whole entry): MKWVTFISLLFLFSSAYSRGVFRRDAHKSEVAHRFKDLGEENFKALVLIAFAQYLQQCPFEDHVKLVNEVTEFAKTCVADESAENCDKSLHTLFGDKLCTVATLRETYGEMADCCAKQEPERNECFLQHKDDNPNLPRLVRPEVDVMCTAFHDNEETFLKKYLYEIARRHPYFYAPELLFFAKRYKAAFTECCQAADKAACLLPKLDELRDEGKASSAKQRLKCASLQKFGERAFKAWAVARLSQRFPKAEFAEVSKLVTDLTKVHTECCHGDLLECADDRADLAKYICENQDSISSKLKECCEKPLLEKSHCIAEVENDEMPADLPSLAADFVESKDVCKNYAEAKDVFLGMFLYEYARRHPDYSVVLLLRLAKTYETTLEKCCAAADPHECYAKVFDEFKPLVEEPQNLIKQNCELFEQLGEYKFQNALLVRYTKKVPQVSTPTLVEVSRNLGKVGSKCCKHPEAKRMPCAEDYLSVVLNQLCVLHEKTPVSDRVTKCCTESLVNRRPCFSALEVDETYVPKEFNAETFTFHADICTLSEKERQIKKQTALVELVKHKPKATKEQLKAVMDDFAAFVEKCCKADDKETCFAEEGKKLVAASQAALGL
# Chain of CYP2D6 (P10635 whole entry): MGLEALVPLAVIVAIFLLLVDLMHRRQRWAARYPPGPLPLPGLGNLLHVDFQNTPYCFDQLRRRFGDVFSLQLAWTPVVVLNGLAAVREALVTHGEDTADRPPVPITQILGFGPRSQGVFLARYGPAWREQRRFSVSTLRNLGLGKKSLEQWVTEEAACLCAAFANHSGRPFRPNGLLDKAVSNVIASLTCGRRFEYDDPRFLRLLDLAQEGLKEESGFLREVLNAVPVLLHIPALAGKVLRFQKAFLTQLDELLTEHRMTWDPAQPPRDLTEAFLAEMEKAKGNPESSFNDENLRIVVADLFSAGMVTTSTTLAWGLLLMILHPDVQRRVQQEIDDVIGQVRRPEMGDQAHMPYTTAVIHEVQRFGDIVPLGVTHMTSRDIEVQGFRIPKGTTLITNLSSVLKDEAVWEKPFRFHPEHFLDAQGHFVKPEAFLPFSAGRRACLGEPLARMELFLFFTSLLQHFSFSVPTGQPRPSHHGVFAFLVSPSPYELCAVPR
structure (smiles),measurement,setting,value
CCOc1ccccc1OCCNCCCCN1C(=O)C2CCCN2C1=O.Cl (stereo not drawn),inhibition,[1],inactive
same,inhibition,[2],inactive
same,inhibition,[3],inactive
same,inhibition,[4],inactive
same,inhibition,[5],inactive
same,Activity,[6],Active
same,Activity,[7],25%
same,"activity at 0.5 h, 10 µM",[8],18%
same,half-life at up to 5 µM,[9],29.5 min
same,half-life at up to 5 µM,[10],13.1 min
same,minimal effective dose,[11],0.875 mg/kg
same,Ki,[12],2.3 nM
same,Ki,[13],> 1000 nM
